For test [1], the system named is PC-12. The test is described as follows: Inhibition of H202-induced apoptosis in rat PC-12 cells assessed as viable cells at 25 uM after 24 hrs by Annexin-V-FITC/PI-staining based flow cytometric analysis (reference value: 52.01%). The test is classed as functional. The conditions noted are these: read-out: Activity. An outline of the steps:
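PC12 cells seeded 2 × 10⁵/well for 24 h, pretreated 24 h with 12.5, 25, 50 or 100 µM compound, then given fresh medium containing 650 µM H2O2. Harvested cells washed in binding buffer, stained 5 min with Annexin V-FITC/PI, analysed by flow cytometry.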

For test [2], the system named is PC-12. Put plainly: Inhibition of H2O2-induced reactive oxygen species production in rat PC-12 cells assessed as ROS accumulation at 100 uM measured after pretreated for 24 hrs followed by H2O2 challenge and measured after 24 hrs by DCFH-DA probe based flow cytometry. The class given is functional, cell-based. An outline of the steps: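 PC12 cells seeded 1 × 10⁴/well, pretreated 24 h with 12.5–100 µM compound, then 300 µM H2O2 for 24 h. Rinsed, loaded with DCFH-DA (1:1000 in serum-free medium) 15 min at room temperature in the dark, washed; fluorescence read by microscopy, plate reader ([…]) and flow cytometry; three independent experiments.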
A general note: Flow cytometry measures light scatter and fluorescence of single cells or particles in a stream.

The subject of test [3] is Mus musculus. The test is described as follows: Neuroprotective activity in lesioned C57BL/6 mouse model of Parkinson's disease assessed as increase in time spent on rotarod at 50 mg/kg, po administered for 2 week before MPTP stimulation by rotarod test. Conditions: time 2 weeks. The test is classed as functional. Put shortly: (§1)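 Male 10-week-old C57BL/6 mice (20–23 g), n = 6/group. Prophylactic: oral compound (50 or 100 mg/kg in saline) 2 weeks, then MPTP-HCl 25 mg/kg i.p. in week 3. Therapeutic: MPTP-HCl 25 mg/kg i.p. 1 week, then oral 100 mg/kg 2 weeks. Saline vehicle. Pole/rotarod training last 3 days; TH immunohistochemistry on SNpc and striatum.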

Test [4] has as its system PC-12. Put plainly: Neuroprotective activity against H202-induced cell damage in rat PC-12 cells assessed as decrease in LDH content incubated at 12.5 to 25 uM for 24 hrs by Lactate dehydrogenase assay. The conditions noted are these: dose 12.5-25 µM. The test is classed as functional, cell-based. Put shortly: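 PC12 cells seeded 1 × 10⁴/well for 24 h, pretreated with compound at several concentrations (12.5–100 µM range), then challenged with H2O2; LDH released into medium quantified as membrane-damage marker. Mean ± SD, three independent experiments.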

The subject of test [5] is Mus musculus. Put plainly: Neuroprotective activity in lesioned C57BL/6 mouse model of Parkinson's disease assessed as assessed as reduction in climbing down time at 50 mg/kg, po administered for 2 week before MPTP stimulation by pole test. The test is classed as functional. The conditions noted are these: C57BL/6, po, 336 h, time 2 weeks. An outline of the steps:
as §1

The test system of test [6] is PC-12. The test is described as follows: Neuroprotective activity against H2O2-induced cytotoxicity in rat PC-12 cells assessed as cell viability at 100 uM pretreated for 24 hrs followed by H2O2 challenge and measured after 24 hrs by MTT assay (reference value: 52.81 +/- 6%). The conditions noted are these: time 48.0 hrs. The class given is functional, cell-based.
Test [7] deals with PC-12. The test is described as follows: Upregulation of NQO1 expression in rat PC-12 cell incubated for 24 hrs by Western blot analysis. The test is classed as functional. Put shortly:
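PC12 cells treated with compound for 24 h; lysates resolved by SDS-PAGE, transferred to PVDF and probed for HO-1 and NQO1; band intensities quantified densitometrically. Mean ± SD of three independent experiments.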

The source of these data is ChEMBL document CHEMBL4765320, “Identification and optimization of piperine analogues as neuroprotective agents for the treatment of Parkinson's disease via the activation of Nrf2/keap1 pathway” (Eur J Med Chem, 2020).

SMILES strings stand for the structures. Calls of active or inactive are those of the source. The calls are words filed in the database; no cut-off is given here.

For orientation: inhibition in vivo means how much of the control response was suppressed.

In the case of `COc1ccccc1/C=C/C=C/C(=O)N1CCCCC1`, the viability at 25 µM in test [1] stood at 69%. The outcome in test [2] was inactive. Besides, the Time in test [3] stood at 253.7 s. Moreover, the outcome in test [4], in test [6] and in test [7] was Active. Also, the inhibition in vivo at 50 mg/kg in test [5] was 38.1%.
